In PubChem BioAssay AID463191 (Sanford-Burnham Center for Chemical Genomics, 2010):
Active and inactive are the calls of the source.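 The calls were made as follows: active = compounds whose mean IC50 across repeat dose response tests falls below a set limit; inactive = the rest.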

Test system: AML12 mouse hepatocytes, BODIPY lipid droplet imaging
Test: potency against lipid droplet buildup in liver cells – imaging, AML12 mouse hepatocytes, high-content, dose response (AID 463191)
Details: cells loaded with 100 µM oleic acid
Procedure, shortened: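 Material: mouse AML12 hepatocytes; dosing: Seven-point series from 32 to 0.5 µM, 0.32% DMSO; schedule: ~20 h pre-growth at 37 °C, overnight treatment; benchmarks: Triacsin-C at 5 µM as positive control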

Row | SMILES | IC50
1 | CCC(C(=O)NCCc1ccccc1OC)n1nc(C)c2c(C)n(-c3ccccc3)nc2c1=O (stereo unspecified) | 3260 nM
2 | CCOc1ccc(CCNC(=O)CCS(=O)(=O)c2ccc(C)cc2)cc1OCC | 1850 nM
3 | CCN(CC)c1ccc(NC(=O)CCc2nnc3ccc(N4CCCC4)nn23)c(C)c1 | 2350 nM
4 | COc1ccc(-c2csc(NC(=O)c3ccc(OCC(=O)N4CCOCC4)c(OC)c3)n2)cc1OC | 1900 nM
5 | COc1ccc(CCNC(=O)c2cc(-c3ccccc3)c(N3CCOCC3)s2)c(OC)c1OC | < 500 nM
6 | CCOc1ccc(CN(C)C(=O)CNC(=O)c2ccc(Br)o2)cc1OC | 3880 nM
7 | CCOc1ccc(CCNC(=O)Cn2ncn3nc(-c4ccc(OC)cc4)cc3c2=O)cc1OCC | < 500 nM
8 | Cc1ccc(NC(=O)CSc2nc3ccccc3nc2N2CCCC2)cc1 | 2110 nM
9 | FC(F)Oc1ccc(-c2csc(NNC3=NCCCCC3)n2)cc1 | 916 nM
10 | Cc1ccc(-n2nc3c(=O)n(C(C)C(=O)NCCc4cccs4)nc(C)c3c2C)cc1 (stereo unspecified) | 3220 nM
11 | Cc1cccc(C(C(=O)NC2CCCC2)N(C(=O)c2csnn2)C2CCCC2)c1 (stereo unspecified) | 23900 nM (inactive)
12 | CCOc1ccc(CCNC(=O)c2cc3sccc3n2CC)cc1OCC | < 500 nM
13 | CCOc1ccc(NC(=O)CSc2nc3ccccc3nc2N2CCCC2)cc1 | 1770 nM
14 | COc1cc(NC(=O)c2ccco2)c(OC)cc1NC(=O)CCC(=O)Nc1cc(C)cc(C)c1 | < 500 nM
15 | CCOc1ccc2nc(-c3ccccc3)nc(SCC(=O)Nc3ncc(C)s3)c2c1 | < 500 nM
16 | O=C1C(NS(=O)(=O)c2ccccc2)=C(N2CCN(c3ccc(F)cc3)CC2)C(=O)c2ccccc21 | 1780 nM
17 | CCCCn1c(=O)[nH]c(=O)c2c1nc(-c1ccc(-c3ccccc3)cc1)n2C | 9970 nM (inactive)
18 | CCOc1cc2c(cc1OCC)C(c1ccccc1OC)OC(=O)C2 (stereo unspecified) | > 32000 nM (inactive)
19 | CCOc1cc2c(cc1OCC)C(c1ccccc1)N(c1ccccc1)C(=O)C2 (stereo unspecified) | 973 nM
20 | Cc1cc(C)cc(NC(=O)CSc2nc3ccccc3nc2N2CCCC2)c1 | 2110 nM
21 | CCOc1ccccc1NC(=O)N1CCCC1C(=O)Nc1ccc(-n2cnnn2)c(C)c1 (stereo unspecified) | 1420 nM

Row | SMILES | IC50
22 | CCOc1ccc(CCNC(=O)CN2CCN(Cc3ccccc3C)C2=O)cc1OCC | 924 nM
23 | CCOc1ccc(CCNC(=O)c2ccc3ccccc3n2)cc1OCC | 1310 nM
24 | CCc1ccc(NC(=O)CSc2nnc(C)c(=O)n2N)cc1 | 1480 nM
25 | CCOc1ccccc1Nc1nnc(SCC(=O)Nc2nc(-c3ccc(OC)cc3)cs2)s1 | 1020 nM
26 | CCOc1ccc(CCNC(=O)/C=C/c2ccco2)cc1OCC | 1050 nM
27 | Cc1cccc(NC(=O)[C@H](C)NC(=O)[C@@H]2Cc3ccccc3CN2C(=O)OC(C)(C)C)c1 | 1630 nM
28 | COc1ccc(NC(=O)CCC(=O)Nc2cc(OC)c(NC(=O)c3cccs3)cc2OC)cc1 | 710 nM
29 | Cc1cc(C)c(C(=O)NC2CCCc3c2cnn3-c2cccc(C)c2C)o1 (stereo unspecified) | 21600 nM (inactive)
30 | CCc1nn2c(N3CCOCC3)cc(C)nc2c1-c1ccc(F)cc1 | < 500 nM
31 | COc1cccc(C(=O)NC2CCCc3c2cnn3-c2cc(C)cc(C)c2)c1 (stereo unspecified) | 2060 nM
32 | CCOc1ccc(C(=O)CCC(=O)NCC(=O)OCc2ccccc2)cc1OCC | 8000 nM (inactive)
33 | Cc1ccc(-c2c(C)nn3c(N4CCOCC4)cc(C)nc23)cc1 | 633 nM
34 | CCCc1ccc(-c2csc(NC(=O)Cc3cccs3)n2)cc1 | 1480 nM
35 | COc1ccccc1NS(=O)(=O)c1ccc(N/N=C/c2c(C)nn(-c3ccccc3)c2N2CCCC2)c([N+](=O)[O-])c1 | < 500 nM
36 | CCOc1ccc(CCNC(=O)CCS(=O)(=O)c2ccc(Br)cc2)cc1OCC | 3270 nM
37 | CCOc1ccc(C(=O)NCC(=O)NC(C)CCc2ccccc2)cc1OCC (stereo unspecified) | 858 nM
38 | COCCCn1c(SCC(=O)Nc2ccc(NC(=O)c3ccco3)c(OC)c2)nc2ccccc2c1=O | 1850 nM
39 | CCOc1ccc(CCNC(=O)Cn2nc(C)c3c(C)n(-c4ccccc4)nc3c2=O)cc1OCC | < 500 nM
40 | CCN(CC(=O)Nc1c(F)cccc1F)C(=O)CCCc1c[nH]c2ccccc12 | 1890 nM
41 | CCCCOc1ccc(/C=C/C(=O)OCC(=O)c2c(N)n(C)c(=O)n(C)c2=O)cc1OCC | 28800 nM (inactive)
